Consider 7 compounds from ChEMBL document CHEMBL2046311, “Design, synthesis, and molecular hybrids of caudatin and cinnamic acids as novel anti-hepatitis B virus agents” (Eur J Med Chem, 2012).

The structures appear in SMILES notation.

In series [1] the test system is Hepatitis B virus. The experiment in a line: Antiviral activity against Hepatitis B virus infected in human HepG2(2.2.15) cells assessed as inhibition of viral DNA replication by PCR analysis. Type of series: functional, organism-based. The procedure, abridged:
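HepG 2.2.15 cells grown in RPMI-1640 with 10% fetal calf serum, […] and penicillin/streptomycin at 37 °C, 5% CO2. Compounds added in DMSO, kept below 2.5 μL/mL. HBV DNA quantified by SYBR Green real-time PCR with HBV-specific primers spanning 541–591 bp. IC50 values are means of at least two experiments.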

Series [2] can be described thus: Selectivity index, ratio of CC50 for human HepG2(2.2.15) cells to IC50 for Hepatitis B virus infected in human HepG2(2.2.15) cells assessed as inhibition of viral surface antigen secretion. It counts as functional. The procedure, abridged: (§1)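 SI calculated as CC50 (MTT, HepG 2.2.15) divided by IC50 for the named read-out (HBV DNA by real-time PCR, or HBeAg or HBsAg secretion by ELISA), in the same cell line.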

The subject of series [3] is Hepatitis B virus. The series is described as follows: Antiviral activity against Hepatitis B virus infected in human HepG2(2.2.15) cells assessed as inhibition of viral e antigen secretion by ELISA. Type of series: functional, organism-based. The method, boiled down: (§2)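 HepG 2.2.15 cells in RPMI-1640 with 10% fetal calf serum at 37 °C, 5% CO2. Compounds dissolved in DMSO, culture DMSO below 2.5 μL/mL. Secreted HBeAg and HBsAg measured by ELISA. IC50 values are means of at least two experiments.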

A short description of series [4]: Selectivity index, ratio of CC50 for human HepG2(2.2.15) cells to IC50 for Hepatitis B virus infected in human HepG2(2.2.15) cells assessed as inhibition of viral DNA replication. Type of series: functional. The method, boiled down: as §1
Series [5] relates to Hepatitis B virus. The series is described as follows: Antiviral activity against Hepatitis B virus infected in human HepG2(2.2.15) cells assessed as inhibition of viral surface antigen secretion by ELISA. It counts as functional, organism-based. The method, boiled down: as §2
The nature of series [6]: Cytotoxicity against human HepG2(2.2.15) cells by modified-MTT assay. It counts as cell-based. The procedure, abridged: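 HepG 2.2.15 cells in RPMI-1640 with 10% fetal calf serum at 37 °C, 5% CO2. Compounds in DMSO, final DMSO below 2.5 μL/mL. Viability read by modified MTT method. CC50 is the mean of at least two experiments.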
Series [7] can be described thus: Selectivity index, ratio of CC50 for human HepG2(2.2.15) cells to IC50 for Hepatitis B virus infected in human HepG2(2.2.15) cells assessed as inhibition of viral e antigen secretion. It counts as functional. The method, boiled down:
as §1

Turning to `CC(=O)[C@]1(O)CC[C@@]2(O)[C@]1(C)[C@H](OC(=O)/C=C(\C)C(C)C)C[C@@H]1[C@@]3(C)CC[C@H](OC(=O)/C=C/c4ccc(C=O)cc4)CC3=CC[C@]12O`, the IC50 came to 6.34 µM in series [1], 19.2 µM in series [3] and 23.5 µM in series [5]. The entries for the “Ratio CC50/IC50” value in series [2], in series [4] and in series [7] were 1.7, 6.3 and 2.1, respectively. For the same compound, the CC50 in series [6] is 40.2 µM.
For `CC(=O)[C@]1(O)CC[C@@]2(O)[C@]1(C)[C@H](OC(=O)/C=C(\C)C(C)C)C[C@@H]1[C@@]3(C)CC[C@H](OC(=O)/C=C/c4ccc5c(c4)OCO5)CC3=CC[C@]12O`, the IC50 in series [1] worked out at 6.45 µM; in series [3], 43.7 µM; in series [5], 9.37 µM. The results for the “Ratio CC50/IC50” value in series [2], in series [4] and in series [7] were >176.7, >256.7 and >37.9, respectively. In addition, the 50% cytotoxic concentration (CC50) in series [6] was > 1660 µM.
For the compound `COc1cccc(/C=C/C(=O)O[C@H]2CC[C@@]3(C)C(=CC[C@]4(O)[C@@H]3C[C@@H](OC(=O)/C=C(\C)C(C)C)[C@@]3(C)[C@]4(O)CC[C@@]3(O)C(C)=O)C2)c1`, the IC50 stood at 4.46 µM in series [1], 24.9 µM in series [3] and 10.5 µM in series [5]. In addition, the “Ratio CC50/IC50” value in series [2] is given as >102; in series [4] it was >241.2; in series [7], >43.3. For the same compound, the CC50 in series [6] is > 1080 µM.
With `CC(=O)[C@]1(O)CC[C@@]2(O)[C@]1(C)[C@H](OC(=O)/C=C(\C)C(C)C)C[C@@H]1[C@@]3(C)CC[C@H](OC(=O)/C=C/c4ccc(F)cc4)CC3=CC[C@]12O`, the IC50 in series [1] was determined as 10.4 µM; in series [3], 39.5 µM; in series [5], 45.6 µM. The “Ratio CC50/IC50” value in series [2] is recorded as >28.3; in series [4] it was >123.9; in series [7], >32.6. In series [6], the CC50 is > 1290 µM.
Take `CC(=O)[C@]1(O)CC[C@@]2(O)[C@]1(C)[C@H](OC(=O)/C=C(\C)C(C)C)C[C@@H]1[C@@]3(C)CC[C@H](OC(=O)/C=C/c4ccc(C(F)(F)F)cc4)CC3=CC[C@]12O`: the IC50 in series [1] was 10.1 µM; in series [3], 1270 µM; in series [5], 60.2 µM. The “Ratio CC50/IC50” value in series [2] is >21.1; in series [4], >125.9; in series [7], >1. Besides, in series [6], the CC50 was > 1270 µM.
For `CC(=O)[C@]1(O)CC[C@@]2(O)[C@]1(C)[C@H](OC(=O)/C=C(\C)C(C)C)C[C@@H]1[C@@]3(C)CC[C@H](OC(=O)/C=C/c4ccc(Cl)cc4Cl)CC3=CC[C@]12O`, the IC50 was found to be 14.5 µM in series [1], 1180 µM in series [3] and 216 µM in series [5]. The “Ratio CC50/IC50” value in series [2] is listed as >8.8; in series [4], >130.3; in series [7] it was >1.6. Moreover, the CC50 in series [6] was > 1890 µM.
Take `CC(=O)[C@]1(O)CC[C@@]2(O)[C@]1(C)[C@H](OC(=O)/C=C(\C)C(C)C)C[C@@H]1[C@@]3(C)CC[C@H](OC(=O)/C=C/c4cccc(F)c4)CC3=CC[C@]12O`: the values for the IC50 in series [1], in series [3] and in series [5] were 4.75 µM, 12.6 µM and 8.4 µM, respectively. In addition, the “Ratio CC50/IC50” value in series [2] is reported as >126.7; in series [4] it was >224; in series [7], >84.7. Also, the CC50 in series [6] was > 1060 µM.

Usually IC50 stands for the concentration at which inhibition is half-maximal. One may read the CC50 as the concentration at which the toxic effect on the cells reaches its halfway point. The low end stands for harm at low concentration, the high end for better tolerance by the cells.
